{
  "source": "ChEMBL document CHEMBL2157903",
  "about": "“2-Arylbenzofuran-based molecules as multipotent Alzheimer's disease modifying agents” (Eur J Med Chem, 2012)",
  "note": "The source made the active and inactive calls. The calls are words filed in the database; no cut-off is given here.",
  "data": [
    {"biological_target": "Cholinesterase (Homo sapiens, UniProt P06276)", "sequence (P06276 whole entry)": "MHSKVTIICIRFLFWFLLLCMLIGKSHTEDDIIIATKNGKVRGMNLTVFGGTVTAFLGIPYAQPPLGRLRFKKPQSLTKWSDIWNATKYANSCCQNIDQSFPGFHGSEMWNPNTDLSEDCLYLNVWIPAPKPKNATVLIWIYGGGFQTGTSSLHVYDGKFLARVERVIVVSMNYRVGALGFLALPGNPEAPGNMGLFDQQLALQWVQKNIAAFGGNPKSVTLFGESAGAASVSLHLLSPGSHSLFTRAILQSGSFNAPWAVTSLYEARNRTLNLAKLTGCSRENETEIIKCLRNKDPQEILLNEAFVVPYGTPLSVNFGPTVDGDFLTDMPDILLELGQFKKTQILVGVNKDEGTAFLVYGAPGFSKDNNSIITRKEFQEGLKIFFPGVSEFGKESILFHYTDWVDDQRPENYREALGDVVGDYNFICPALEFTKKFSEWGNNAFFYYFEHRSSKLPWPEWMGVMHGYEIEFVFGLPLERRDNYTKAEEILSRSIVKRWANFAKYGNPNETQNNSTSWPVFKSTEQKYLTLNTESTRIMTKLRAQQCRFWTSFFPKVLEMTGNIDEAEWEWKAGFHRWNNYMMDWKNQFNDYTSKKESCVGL", "assay": "Inhibition of human serum BuChE using butyrylthiocholine iodide as substrate preincubated for 20 mins prior to substrate addition by Ellman's method", "details": "not given", "in_short": "(§1)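 Ellman method with acetylthiocholine iodide (AChE) or butyrylthiocholine iodide (BuChE) as substrate. Enzyme and inhibitor preincubated 20 min at 37 °C before substrate addition. Blanks without enzyme corrected for non-enzymatic hydrolysis. Five inhibitor concentrations giving 20-80% inhibition. IC50 from linear regression of % inhibition vs log final concentration. Mean of two or three independent measurements, each in triplicate.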", "units": {"IC50": "µM"}, "values": [
      {"smiles": "CCN(CC)CCOc1ccc(C(=O)c2c(-c3ccc(OCCCCCCCN(C)Cc4ccccc4)cc3)oc3ccccc23)cc1", "IC50": 23},
      {"smiles": "COc1cccc(C(=O)c2c(-c3cccc(OCCCCCCCN(C)Cc4ccccc4)c3)oc3ccccc23)c1OC", "IC50": 3.01},
      {"smiles": "COc1ccccc1C(=O)c1c(-c2cccc(OCCCCCCCN(C)Cc3ccccc3)c2)oc2ccccc12", "IC50": 1.97},
      {"smiles": "CN(CCCCCCCOc1ccc(-c2oc3ccccc3c2C(=O)c2ccc(OCCN3CCOCC3)cc2)cc1)Cc1ccccc1", "IC50": 21},
      {"smiles": "CN(CCCCCCCOc1ccc(-c2oc3ccccc3c2C(=O)c2ccc3ccccc3c2)cc1)Cc1ccccc1", "IC50": 89.1},
      {"smiles": "CCN(CC)CCOc1cccc(C(=O)c2c(-c3ccc(OCCCCCCCN(C)Cc4ccccc4)cc3)oc3ccccc23)c1", "IC50": 1.81}
    ]},
    {"biological_target": "Acetylcholinesterase (Homo sapiens, UniProt P22303)", "sequence (P22303 whole entry)": "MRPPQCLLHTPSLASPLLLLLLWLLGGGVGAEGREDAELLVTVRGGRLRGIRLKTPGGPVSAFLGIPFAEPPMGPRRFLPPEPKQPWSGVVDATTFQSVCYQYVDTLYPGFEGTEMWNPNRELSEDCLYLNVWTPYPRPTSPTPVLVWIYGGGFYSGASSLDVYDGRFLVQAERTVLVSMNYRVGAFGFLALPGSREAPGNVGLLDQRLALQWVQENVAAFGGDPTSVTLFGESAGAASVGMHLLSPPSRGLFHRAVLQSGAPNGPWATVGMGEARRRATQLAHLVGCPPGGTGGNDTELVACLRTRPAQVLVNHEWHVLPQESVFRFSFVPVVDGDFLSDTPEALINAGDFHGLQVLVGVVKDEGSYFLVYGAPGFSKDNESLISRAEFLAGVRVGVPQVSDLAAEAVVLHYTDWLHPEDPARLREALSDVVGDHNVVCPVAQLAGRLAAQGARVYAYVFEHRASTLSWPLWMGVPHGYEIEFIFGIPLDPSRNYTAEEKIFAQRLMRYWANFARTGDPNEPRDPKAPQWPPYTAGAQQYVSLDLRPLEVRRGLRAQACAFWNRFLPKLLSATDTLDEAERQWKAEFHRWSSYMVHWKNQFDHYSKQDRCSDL", "assay": "(§2) Inhibition of human recombinant AChE using acetylthiocholine iodide as substrate preincubated for 20 mins prior to substrate addition by Ellman's method", "details": "not given", "in_short": "as §1", "values": [
      {"smiles": "COc1cccc(C(=O)c2c(-c3cccc(OCCCCCCCN(C)Cc4ccccc4)c3)oc3ccccc23)c1OC", "IC50": "Not Active"},
      {"smiles": "COc1ccccc1C(=O)c1c(-c2cccc(OCCCCCCCN(C)Cc3ccccc3)c2)oc2ccccc12", "IC50": "Not Active"},
      {"smiles": "CN(CCCCCCCOc1ccc(-c2oc3ccccc3c2C(=O)c2ccc3ccccc3c2)cc1)Cc1ccccc1", "IC50": "Not Active"}
    ]},
    {"biological_target": "Acetylcholinesterase (Homo sapiens, UniProt P22303)", "assay": "as §2", "details": "read-out: IC50", "in_short": "as §1", "units": {"IC50": "µM"}, "values": [
      {"smiles": "CCN(CC)CCOc1ccc(C(=O)c2c(-c3ccc(OCCCCCCCN(C)Cc4ccccc4)cc3)oc3ccccc23)cc1", "IC50": 78},
      {"smiles": "CN(CCCCCCCOc1ccc(-c2oc3ccccc3c2C(=O)c2ccc(OCCN3CCOCC3)cc2)cc1)Cc1ccccc1", "IC50": 39},
      {"smiles": "CCN(CC)CCOc1cccc(C(=O)c2c(-c3ccc(OCCCCCCCN(C)Cc4ccccc4)cc3)oc3ccccc23)c1", "IC50": 37.1}
    ]},
    {"system": "not listed separately", "assay": "Inhibition of amyloid beta (25 to 35) fibril formation at 10 uM incubated up to 6 hrs by UV-Vis spectrophotometric analysis", "details": "not given", "in_short": "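Aβ25-35 at 100 μM final, in 10 mM phosphate buffer pH 7.2, sonicated 1 min on addition. Compound added in MeOH at 10 μM final, with curcumin reference alongside. Polymerization followed by UV-vis at 190-380 nm over 0-6 h. Spectra of compound alone were subtracted. At least three independent runs.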", "values": [
      {"smiles": "CCN(CC)CCOc1ccc(C(=O)c2c(-c3ccc(OCCCCCCCN(C)Cc4ccccc4)cc3)oc3ccccc23)cc1", "inhibition": "Active"},
      {"smiles": "CN(CCCCCCCOc1ccc(-c2oc3ccccc3c2C(=O)c2ccc(OCCN3CCOCC3)cc2)cc1)Cc1ccccc1", "inhibition": "Active"},
      {"smiles": "CCN(CC)CCOc1cccc(C(=O)c2c(-c3ccc(OCCCCCCCN(C)Cc4ccccc4)cc3)oc3ccccc23)c1", "inhibition": "Active"}
    ]},
    {"biological_target": "T1, Cannabinoid receptor 1 (Homo sapiens, UniProt P21554)", "T1 sequence (P21554 whole entry)": "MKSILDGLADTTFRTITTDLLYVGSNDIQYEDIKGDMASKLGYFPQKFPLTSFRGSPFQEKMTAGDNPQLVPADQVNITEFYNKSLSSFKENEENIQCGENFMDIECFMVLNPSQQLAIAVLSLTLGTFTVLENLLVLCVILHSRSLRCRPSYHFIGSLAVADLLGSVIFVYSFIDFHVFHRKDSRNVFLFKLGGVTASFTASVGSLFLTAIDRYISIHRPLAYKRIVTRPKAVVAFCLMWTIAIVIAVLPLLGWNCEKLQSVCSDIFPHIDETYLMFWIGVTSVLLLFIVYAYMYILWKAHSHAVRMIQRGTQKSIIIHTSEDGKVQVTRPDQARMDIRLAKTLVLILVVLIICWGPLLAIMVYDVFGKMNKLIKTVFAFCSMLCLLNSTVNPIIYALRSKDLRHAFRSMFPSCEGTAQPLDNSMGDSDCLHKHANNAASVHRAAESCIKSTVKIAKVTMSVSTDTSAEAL", "assay": "Displacement of [3H]CP-55940 from human recombinant CB1 receptor expressed in HEK293 cells after 90 mins", "type": "cell-based", "details": "not given", "in_short": "(§3)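 Membranes from HEK-293 cells stably expressing human recombinant CB1 (Bmax 2.5 pmol/mg) or CB2 (Bmax 4.7 pmol/mg). Incubated with [3H]-CP-55,940 (CB1 0.14 nM, Kd 0.18 nM; CB2 0.084 nM, Kd 0.31 nM) and increasing compound concentrations for 90 min at 30 °C. Non-specific binding defined with 10 […] 55212-2. IC50 by non-linear regression, converted to Ki by Cheng-Prusoff. Means of at least n = 3.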", "units": {"EC50": "µM", "Ki": "µM"}, "values": [
      {"smiles": "CCN(CC)CCOc1ccc(C(=O)c2c(-c3ccc(OCCCCCCCN(C)Cc4ccccc4)cc3)oc3ccccc23)cc1", "EC50": "> 10", "Ki": "> 10"},
      {"smiles": "COc1cccc(C(=O)c2c(-c3cccc(OCCCCCCCN(C)Cc4ccccc4)c3)oc3ccccc23)c1OC", "Activity": "inactive"},
      {"smiles": "COc1ccccc1C(=O)c1c(-c2cccc(OCCCCCCCN(C)Cc3ccccc3)c2)oc2ccccc12", "Activity": "inactive"},
      {"smiles": "CN(CCCCCCCOc1ccc(-c2oc3ccccc3c2C(=O)c2ccc(OCCN3CCOCC3)cc2)cc1)Cc1ccccc1", "EC50": 1.37, "Ki": 0.55},
      {"smiles": "CN(CCCCCCCOc1ccc(-c2oc3ccccc3c2C(=O)c2ccc3ccccc3c2)cc1)Cc1ccccc1", "EC50": "> 10", "Ki": "> 10"},
      {"smiles": "CCN(CC)CCOc1cccc(C(=O)c2c(-c3ccc(OCCCCCCCN(C)Cc4ccccc4)cc3)oc3ccccc23)c1", "EC50": 6.38, "Ki": 2.57}
    ]},
    {"biological_target": "T1, Cannabinoid receptor 1", "assay": "Displacement of [3H]CP-55940 from human recombinant CB1 receptor expressed in HEK293 cells at 10 uM after 90 mins", "type": "cell-based", "details": "not given", "in_short": "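Membranes from HEK-293 cells stably expressing human recombinant CB1 or CB2 were incubated with [³H]-CP-55,940 (0.14 nM for CB1; 0.084 nM for CB2) plus test compound for 90 min at 30 °C. Non-specific binding was defined with WIN 55212-2. Percent displacement of bound radioligand at the maximum tested concentration is reported. At least n = 3 experiments.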", "units": {"Activity": "%"}, "values": [
      {"smiles": "CCN(CC)CCOc1ccc(C(=O)c2c(-c3ccc(OCCCCCCCN(C)Cc4ccccc4)cc3)oc3ccccc23)cc1", "Activity": 35.2},
      {"smiles": "CN(CCCCCCCOc1ccc(-c2oc3ccccc3c2C(=O)c2ccc(OCCN3CCOCC3)cc2)cc1)Cc1ccccc1", "Activity": 83.1},
      {"smiles": "CN(CCCCCCCOc1ccc(-c2oc3ccccc3c2C(=O)c2ccc3ccccc3c2)cc1)Cc1ccccc1", "Activity": 35.1},
      {"smiles": "CCN(CC)CCOc1cccc(C(=O)c2c(-c3ccc(OCCCCCCCN(C)Cc4ccccc4)cc3)oc3ccccc23)c1", "Activity": 76.5}
    ]},
    {"biological_target": "T2, Cannabinoid receptor 2 (Homo sapiens, UniProt P34972)", "T2 sequence (P34972 whole entry)": "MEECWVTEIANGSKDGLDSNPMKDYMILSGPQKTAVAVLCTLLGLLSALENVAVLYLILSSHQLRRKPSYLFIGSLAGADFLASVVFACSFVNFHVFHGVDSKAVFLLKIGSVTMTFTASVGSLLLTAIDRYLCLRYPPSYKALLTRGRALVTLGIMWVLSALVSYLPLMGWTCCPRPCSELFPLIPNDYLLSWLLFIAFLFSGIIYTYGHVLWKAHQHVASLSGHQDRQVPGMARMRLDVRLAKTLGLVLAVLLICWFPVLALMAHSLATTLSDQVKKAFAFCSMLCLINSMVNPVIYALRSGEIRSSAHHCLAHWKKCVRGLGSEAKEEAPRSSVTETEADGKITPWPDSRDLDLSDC", "assay": "Displacement of [3H]CP-55940 from human recombinant CB2 receptor expressed in HEK293 cells after 90 mins", "type": "cell-based", "details": "not given", "in_short": "as §3", "units": {"EC50": "µM", "Ki": "µM"}, "values": [
      {"smiles": "CCN(CC)CCOc1ccc(C(=O)c2c(-c3ccc(OCCCCCCCN(C)Cc4ccccc4)cc3)oc3ccccc23)cc1", "EC50": 4.65, "Ki": 1.18},
      {"smiles": "COc1cccc(C(=O)c2c(-c3cccc(OCCCCCCCN(C)Cc4ccccc4)c3)oc3ccccc23)c1OC", "Activity": "inactive"},
      {"smiles": "COc1ccccc1C(=O)c1c(-c2cccc(OCCCCCCCN(C)Cc3ccccc3)c2)oc2ccccc12", "Activity": "inactive"},
      {"smiles": "CN(CCCCCCCOc1ccc(-c2oc3ccccc3c2C(=O)c2ccc(OCCN3CCOCC3)cc2)cc1)Cc1ccccc1", "EC50": 2.27, "Ki": 0.58},
      {"smiles": "CN(CCCCCCCOc1ccc(-c2oc3ccccc3c2C(=O)c2ccc3ccccc3c2)cc1)Cc1ccccc1", "EC50": "> 10", "Ki": "> 10"},
      {"smiles": "CCN(CC)CCOc1cccc(C(=O)c2c(-c3ccc(OCCCCCCCN(C)Cc4ccccc4)cc3)oc3ccccc23)c1", "EC50": 2.71, "Ki": 0.69}
    ]},
    {"biological_target": "T2, Cannabinoid receptor 2", "assay": "Displacement of [3H]CP-55940 from human recombinant CB2 receptor expressed in HEK293 cells at 10 uM after 90 mins", "type": "cell-based", "details": "not given", "units": {"Activity": "%"}, "values": [
      {"smiles": "CCN(CC)CCOc1ccc(C(=O)c2c(-c3ccc(OCCCCCCCN(C)Cc4ccccc4)cc3)oc3ccccc23)cc1", "Activity": 92},
      {"smiles": "CN(CCCCCCCOc1ccc(-c2oc3ccccc3c2C(=O)c2ccc(OCCN3CCOCC3)cc2)cc1)Cc1ccccc1", "Activity": 70.6},
      {"smiles": "CN(CCCCCCCOc1ccc(-c2oc3ccccc3c2C(=O)c2ccc3ccccc3c2)cc1)Cc1ccccc1", "Activity": 6.87},
      {"smiles": "CCN(CC)CCOc1cccc(C(=O)c2c(-c3ccc(OCCCCCCCN(C)Cc4ccccc4)cc3)oc3ccccc23)c1", "Activity": 77.9}
    ]}
  ]
}
